Data from ChEMBL document CHEMBL1126595, “Studies directed toward the design of orally active renin inhibitors. 2. Development of the efficacious, bioavailable renin inhibitor (2S)-2-benzyl-3- [[(1-methylpiperazin-4-yl)sulfonyl]propionyl]-3-thiazol-4-yl-L-alanine amide of (2S,3R,4S)-2-amino-1-cyclohexyl-3,4-dihydroxy-6-methylheptane …” (J Med Chem, 1993).
Converted amounts (≈) assume the structure as drawn.

Legend:
[1] = molecular target: T1, Renin (Homo sapiens, UniProt P00797); experiment: Inhibitory concentration against human plasma renin at pH 7.4; type: cell-free
T1 sequence (P00797 whole entry): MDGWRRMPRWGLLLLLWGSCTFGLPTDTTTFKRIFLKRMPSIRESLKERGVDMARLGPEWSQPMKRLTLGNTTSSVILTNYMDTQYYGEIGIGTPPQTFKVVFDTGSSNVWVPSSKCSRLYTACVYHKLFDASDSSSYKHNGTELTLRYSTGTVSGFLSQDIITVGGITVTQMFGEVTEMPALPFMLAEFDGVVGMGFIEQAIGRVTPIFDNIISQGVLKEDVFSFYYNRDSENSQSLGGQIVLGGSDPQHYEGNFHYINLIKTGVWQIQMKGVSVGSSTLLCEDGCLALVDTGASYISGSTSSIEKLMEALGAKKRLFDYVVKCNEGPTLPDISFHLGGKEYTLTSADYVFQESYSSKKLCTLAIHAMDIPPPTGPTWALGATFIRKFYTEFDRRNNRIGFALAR

[2] = Bioavailability in the systemic circulation after 10 minutes was determined after intraduodenal dose of 10 mg/kg in rat by renin inhibition assay; type: ADME, organism-based; conditions: plasma (systemic circulation), read-out: Plasma level
How it was run: (§1)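 Screening model in anesthetized rats given 10 mg/kg intraduodenally. Formulation was ethanol stock with 110 mol % HCl, diluted with aqueous hydroxypropyl methylcellulose to 25% ethanol. Systemic and portal blood drawn at 10 and 30 min in the same animals. Drug level (ng/mL) measured by HPLC or renin inhibition assay. Mean ± SEM, n = 3 unless noted.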

[3] = Bioavailability in the portal circulation after 30 minutes was determined after intraduodenal dose of 10 mg/kg in rat by renin inhibition assay; type: ADME, organism-based; conditions: plasma (portal circulation), read-out: Plasma level; how it was run: as §1
[4] = Bioavailability in the portal circulation after 10 minutes was determined after intraduodenal dose of 10 mg/kg in rat by renin inhibition assay; type: ADME, organism-based; conditions: plasma (portal circulation), read-out: Plasma level; how it was run: as §1
[5] = Partition coefficient in the octanol/water phase at pH 7.4; type: physicochemical
How it was run: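 log P measured by octanol/water partition at pH 7.4.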

[6] = Bioavailability in the systemic circulation after 30 minutes was determined after intraduodenal dose of 10 mg/kg in rat by renin inhibition assay; type: ADME, organism-based; conditions: plasma (systemic circulation), read-out: Plasma level; how it was run: as §1
[7] = Bioavailability in the portal circulation after 10 minutes was determined after intraduodenal dose of 10 mg/kg in rat by HPLC method; type: ADME, organism-based; conditions: plasma (portal circulation), read-out: Plasma level; how it was run: as §1
[8] = Bioavailability in rat (dose 10 mg/kg i.d.); type: ADME, organism-based; conditions: in vivo
How it was run: (§2)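 Intraduodenal 10 mg/kg to anesthetized rats or ferrets. Compound dissolved in ethanol with 110 mol % HCl, then diluted in aqueous hydroxypropyl methylcellulose to 25% ethanol (10 mg/mL). Plasma sampled id rat 15, 30, 60, 120 min; id ferret 5, 15, 30, 60, 120, 180 min. Drug measured by renin inhibition assay or HPLC. AUC in ng h/mL. Bioavailability is relative to iv 1.0 mg/kg (rat) or 0.3 mg/kg (ferret).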

[9] = Bioavailability in the systemic circulation after 30 minutes was determined after intraduodenal dose of 10 mg/kg in rat by HPLC method; type: ADME, organism-based; conditions: plasma (systemic circulation), read-out: Plasma level; how it was run: as §1
[10] = Integrated area under the plasma drug level-time curve was determined in systemic circulation after intraduodenal dose of 10 mg/kg in rat; type: ADME, organism-based; set-up: dose 10 mg/kg, route intraduodenal; how it was run: as §2
[11] = Bioavailability in the portal circulation after 30 minutes was determined after intraduodenal dose of 10 mg/kg in rat by HPLC method; type: ADME, organism-based; conditions: plasma (portal circulation), read-out: Plasma level; how it was run: as §1
[12] = Peak concentration was determined in systemic circulation after intraduodenal dose of 10 mg/kg in ferret; type: ADME, organism-based, Mustela putorius furo; set-up: dose 10 mg/kg, route intraduodenal; conditions: in vivo, read-out: Activity; how it was run: as §2
[13] = Integrated area under the plasma drug level-time curve was determined in systemic circulation after intraduodenal dose of 10 mg/kg in ferret; type: ADME, organism-based, Mustela putorius furo; set-up: dose 10 mg/kg, route intraduodenal; how it was run: as §2
[14] = Bioavailability in ferret (dose 10 mg/kg i.d.); type: ADME, organism-based, Mustela putorius furo; conditions: in vivo; how it was run: as §2
[15] = Solubility at pH 7.4; type: physicochemical; conditions: buffer
[16] = Peak concentration was determined in systemic circulation after intraduodenal dose of 10 mg/kg in rat; type: ADME, organism-based; set-up: dose 10 mg/kg, route intraduodenal; conditions: in vivo, read-out: Activity; how it was run: as §2
[17] = Bioavailability in the systemic circulation after 10 minutes was determined after intraduodenal dose of 10 mg/kg in rat by HPLC method; type: ADME, organism-based; conditions: plasma (systemic circulation), read-out: Plasma level; how it was run: as §1
[18] = Hypotension peak is percentage change from predose baseline pressure observed after intraduodenal dose of 10 mg/kg in monkey; type: ADME, organism-based; set-up: dose 10 mg/kg, route intraduodenal; conditions: simiiformes, in vivo, other
How it was run: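 Anesthetized, salt-depleted cynomolgus monkeys given 10 mg/kg intraduodenally. Mean arterial pressure followed for up to 5 h. Peak fall expressed as % change from predose baseline. Difference from baseline significant if P < 0.05. Mean ± SEM.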

[19] = Peak concentration was determined in portal circulation after intraduodenal dose of 10 mg/kg in monkey; type: ADME, organism-based; set-up: dose 10 mg/kg, route intraduodenal; conditions: simiiformes, in vivo, read-out: Activity
How it was run: (§3)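 Anesthetized, salt-depleted cynomolgus monkeys dosed intraduodenally at 10 mg/kg in HCl salt/ethanol–hydroxypropyl methylcellulose vehicle (25% ethanol). Systemic and portal plasma drug levels measured by renin inhibition assay. AUC in ng h/mL. Bioavailability compared against an iv dose of 0.3 mg/kg or 1.0 mg/kg, the latter taken from earlier work. Mean ± SEM.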

[20] = Integrated area under the plasma drug level-time curve was determined in systemic circulation after intraduodenal dose of 10 mg/kg in monkey; type: ADME, organism-based; set-up: dose 10 mg/kg, route intraduodenal; conditions: simiiformes; how it was run: as §3
[21] = Bioavailability was determined after intraduodenal dose of 10 mg/kg in monkey (compared to 1 mg/kg intravenous dose); type: ADME, organism-based; conditions: simiiformes, in vivo, read-out: Bioavailabiility; how it was run: as §3
[22] = Peak concentration was determined in systemic circulation after intraduodenal dose of 10 mg/kg in monkey; type: ADME, organism-based; set-up: dose 10 mg/kg, route intraduodenal; conditions: simiiformes, in vivo, read-out: Activity; how it was run: as §3
[23] = Bioavailability in the systemic circulation after 10 minutes was determined after intraduodenal dose of 15 mg/kg in rat by renin inhibition assay; type: ADME, organism-based; conditions: plasma (systemic circulation), read-out: Plasma level
[24] = Integrated area under the plasma drug level-time curve was determined in portal circulation after intraduodenal dose of 10 mg/kg in monkey; type: ADME, organism-based; set-up: dose 10 mg/kg, route intraduodenal; conditions: simiiformes; how it was run: as §3

SMILES	IC50 [1] [nM]	logD [5]	concentration at 0.5 h [6] [ng/mL]	concentration at 10 min [7] [ng/mL]	concentration at 0.5 h [9] [ng/mL]	concentration at 0.5 h [11] [ng/mL]	solubility [15] [µg/mL]	concentration at 10 min [17] [ng/mL]	also measured
CC(C)C[C@H](O)[C@H](O)[C@H](CC1CCCCC1)NC(=O)[C@H](Cn1cccn1)NC(=O)[C@@H](CC(=O)N(C)CCc1ccccn1)Cc1ccccc1	1.6	> 4.2	–	2200	300	4500	14 (≈ 20.3 µM)	220	bioavailability [8]: 20%; AUC [10]: 760 ng·h/mL; Cmax [12]: 400 ng/mL; AUC [13]: 870 ng·h/mL; bioavailability [14]: 35%; Cmax [16]: 460 ng/mL
CC(C)C[C@H](O)[C@H](O)[C@H](CC1CCCCC1)NC(=O)[C@H](Cc1cscn1)NC(=O)[C@H](Cc1ccccc1)CS(=O)(=O)C(C)(C)C	–	> 4.2	29	–	–	–	–	–	concentration at 10 min [2]: 22 ng/mL; concentration at 0.5 h [3]: 500 ng/mL; concentration at 10 min [4]: 830 ng/mL
CC(C)C[C@H](O)[C@H](O)[C@H](CC1CCCCC1)NC(=O)[C@H](Cc1cscn1)NC(=O)[C@H](Cc1ccccc1)CS(=O)(=O)N(C)CCc1ccccn1	1.8	> 4.5	–	–	–	–	–	–	–
CC(C)C[C@H](O)[C@H](O)[C@H](CC1CCCCC1)NC(=O)[C@H](Cc1cscn1)NC(=O)[C@@H](CC(=O)N(C)CCc1ccncc1)Cc1ccccc1	3	> 4.2	–	–	190	–	12 (≈ 17 µM)	–	–
CC(C)C[C@H](O)[C@H](O)[C@H](CC1CCCCC1)NC(=O)[C@H](Cc1cscn1)NC(=O)[C@@H](CC(=O)N(C)CCc1c[nH]c2ccccc12)Cc1ccccc1	33	–	–	–	–	–	–	–	–
CC(C)C[C@H](O)[C@H](O)[C@H](CC1CCCCC1)NC(=O)[C@H](Cc1cscn1)NC(=O)[C@@H](CC(=O)N(C)CCn1cccn1)Cc1ccccc1	0.72	> 4.2	–	1900	230	2300	44 (≈ 63.3 µM)	140	–
CC(C)C[C@H](O)[C@H](O)[C@H](CC1CCCCC1)NC(=O)[C@H](Cc1cscn1)NC(=O)[C@@H](CC(=O)N(C)CCn1ccnc1)Cc1ccccc1	1.3	4.01	–	400	190	810	120 (≈ 173 µM)	57	–
COCCOCOCCN(C)C(=O)C[C@@H](Cc1ccccc1)C(=O)N[C@@H](Cc1cscn1)C(=O)N[C@@H](CC1CCCCC1)[C@@H](O)[C@@H](O)CC(C)C	1.6	> 4.6	570	–	–	–	180 (≈ 246 µM)	–	concentration at 10 min [2]: 300 ng/mL; concentration at 0.5 h [3]: 3100 ng/mL; concentration at 10 min [4]: 3100 ng/mL

Second part, led by results:

IC50 [1] [nM]	logD [5]	concentration at 0.5 h [6] [ng/mL]	concentration at 10 min [7] [ng/mL]	concentration at 0.5 h [9] [ng/mL]	concentration at 0.5 h [11] [ng/mL]	solubility [15] [µg/mL]	concentration at 10 min [17] [ng/mL]	SMILES	also measured
14	–	–	–	–	–	–	–	CC(C)C[C@H](O)[C@H](O)[C@H](CC1CCCCC1)NC(=O)[C@H](Cn1ccnc1)NC(=O)[C@@H](CC(=O)N(C)CCc1ccccn1)Cc1ccccc1	–
9.4	3.11	450	–	–	–	–	–	CC(C)C[C@H](O)[C@H](O)[C@H](CC1CCCCC1)NC(=O)[C@H](Cc1cscn1)NC(=O)[C@@H](CC(=O)N(C)CCN(C)C)Cc1ccccc1	concentration at 10 min [2]: 600 ng/mL; concentration at 0.5 h [3]: 780 ng/mL; concentration at 10 min [4]: 1600 ng/mL
0.8	–	–	1900	50	370	180 (≈ 251 µM)	68	COCCOCOCCN(C)C(=O)C[C@@H](Cc1ccccc1)C(=O)N[C@@H](Cc1c[nH]cn1)C(=O)N[C@@H](CC1CCCCC1)[C@@H](O)[C@@H](O)CC(C)C	–
4.1	–	–	930	33	600	–	33	COCCN(C)C(=O)C[C@@H](Cc1ccccc1)C(=O)N[C@@H](Cc1cscn1)C(=O)N[C@@H](CC1CCCCC1)[C@@H](O)[C@@H](O)CC(C)C	–
4.1	4.15	570	–	–	–	–	–	CC(C)C[C@H](O)[C@H](O)[C@H](CC1CCCCC1)NC(=O)[C@H](Cc1cscn1)NC(=O)[C@@H](CC(=O)N(C)CCN1CCOCC1)Cc1ccccc1	Cmax [12]: 860 ng/mL; AUC [13]: 1200 ng·h/mL; bioavailability [14]: 85%
37	–	–	–	–	–	–	–	CC(C)C[C@H](O)[C@H](O)[C@H](CC1CCCCC1)NC(=O)[C@H](Cc1cscn1)NC(=O)[C@@H](CC(=O)NCCc1ccccn1)Cc1ccccc1	–
3.9	3.89	–	1800	550	1900	–	510	CC(C)C[C@H](O)[C@H](O)[C@H](CC1CCCCC1)NC(=O)[C@H](Cc1cscn1)NC(=O)[C@H](Cc1ccccc1)CS(=O)(=O)C1CN(C)C1	bioavailability [8]: 80%; AUC [10]: 1300 ng·h/mL; Cmax [12]: 790 ng/mL; AUC [13]: 2000 ng·h/mL; bioavailability [14]: 80%; Cmax [16]: 850 ng/mL
8.5	3.58	74	–	–	–	–	–	CC(C)C[C@H](O)[C@H](O)[C@H](CC1CCCCC1)NC(=O)[C@H](Cc1cscn1)NC(=O)[C@@H](CC(=O)N(C)CCN1CCN(C)CC1)Cc1ccccc1	concentration at 10 min [2]: 80 ng/mL; concentration at 0.5 h [3]: 590 ng/mL; concentration at 10 min [4]: 580 ng/mL
–	4.57	440	–	–	–	–	–	CC(C)C[C@H](O)[C@H](O)[C@H](CC1CCCCC1)NC(=O)[C@H](Cc1cscn1)NC(=O)[C@H](Cc1ccccc1)CS(=O)(=O)N1CCN(C)CC1 [ZANKIREN]	bioavailability [8]: 23%; Change [18]: 37%; Cmax [19]: 2400 ng/mL; AUC [20]: 340 ng·h/mL; AUC [10]: 620 ng·h/mL; Cmax [12]: 940 ng/mL; AUC [13]: 1500 ng·h/mL; bioavailability [21]: 5.1%; bioavailability [14]: 82%; Cmax [22]: 130 ng/mL; concentration at 10 min [23]: 280 ng/mL; AUC [24]: 3800 ng·h/mL; Cmax [16]: 470 ng/mL
